bCat nuc transl – modulators of beta-catenin nuclear translocation; HeLa beta-catenin nuclear translocation, immunofluorescence imaging; nuclear translocation activity, % at 5 µM; actives 0.3% (n = 190,000); AID 1665;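 active means nuclear translocation activity above 50% at 5 µM, with a well cell count of 50 or more; inconclusive means wells under 50 cells across six images, flagged as toxic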;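 further: per-cell ratio of nuclear to cytoplasmic median beta-catenin stain intensity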
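System: HeLa cells, endogenous beta-catenin; compound dosing: 5 µM primary single dose, 0.1% DMSO, 0.02–20 µM confirmation series; incubation: 24 h compound exposure at 37°C, 5% CO2; signal: beta-catenin immunofluorescence imaging with DAPI; evaluation: % activation, nuclear-to-cytoplasmic median beta-catenin signal ratio per cell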
ROMK primary – human ROMK K+ channel modulation, primary screen; Tet-inducible ROMK, thallium flux fluorescence; actives lie on both sides; P48048; actives 2% (n = 130,000); B-score at 10 µM;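 active means signal ratio slope over the read window, or its plate-corrected B-score, at least 3 SD from the plate mean, either direction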;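 further: B-score of the F/F0 ratio slope over 7 to 12 s after thallium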
Target sequence (P48048 whole entry, looked up): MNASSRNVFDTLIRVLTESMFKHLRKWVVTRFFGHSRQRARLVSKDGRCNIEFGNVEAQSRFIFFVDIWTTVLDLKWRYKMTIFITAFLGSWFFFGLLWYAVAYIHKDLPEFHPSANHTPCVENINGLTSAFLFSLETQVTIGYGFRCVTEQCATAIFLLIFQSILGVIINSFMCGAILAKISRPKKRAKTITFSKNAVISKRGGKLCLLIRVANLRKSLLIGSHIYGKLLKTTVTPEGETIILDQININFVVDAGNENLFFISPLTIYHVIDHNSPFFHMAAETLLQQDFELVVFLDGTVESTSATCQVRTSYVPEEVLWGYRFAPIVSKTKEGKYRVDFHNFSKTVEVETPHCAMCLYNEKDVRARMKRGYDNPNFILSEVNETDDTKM
INS promoter inh – TRM-6 insulin promoter activity inhibition; TRM-6 cells, insulin promoter-eGFP reporter, imaging; reporter expression induced with tamoxifen; inhibition, % at 2 µM; actives 0.9% (n = 130,000);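 active means inhibition above the mean plus 3 SD, with well images judged a real hit on visual review, cut at about 60% in these data, passing the limit was not always enough; inconclusive means inhibition over the cutoff but images rejected on review; inactive means inhibition not above the cutoff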
MT stabilizer – microtubule stabilizers in HeLa cells. HeLa tubulin immunostaining HCS, 24 h; share of cells brighter than vehicle mean+2SD. % tubulin-high responders, % at 10 µM. actives 0.83% (n = 200,000). AID 2205;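 active means plate Z-score above 3 for both tubulin-high and condensed-nucleus cell shares, with cell loss under 80%, at 10 µM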;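 further: anti alpha tubulin signal scored within the nucleus-defined area of each cell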
HSV replic up – HSV replication enhancement. HSV replication augmentation in cells, fold increase. AID 1956. actives 0.005% (n = 220,000). maximum fold increase; in the data active means maximum fold increase above about 1.5; inconclusive means no clear call, values can overlap the other calls; tested in PC3 cells
ROMK retest – retested hit modulating human ROMK potassium channel | shares compounds with ROMK primary | ROMK thallium flux, fluorescence ratio; active compounds read low | normalized thallium flux (F/F0 slope) at 10 µM | actives 54% (n = 3,000);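 active means Flux at 10 µM at least 3 SD below or above vehicle control mean in one or both replicates; inconclusive means no clear call, values can overlap the other calls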
Numbers stand for hits; . = inactive; ? = inconclusive; / = no result given. Compounds with a hit are over-represented: about 2.4% of the library has one in this group of screens.

SMILES	bCat nuc transl	ROMK primary	INS promoter inh	MT stabilizer	HSV replic up	ROMK retest
COc1ccccc1-c1cc(C(F)(F)F)nc(S(=O)(=O)CCCC(=O)N2CCOCC2)n1	.	-3.4	.	.	.	?
O=[N+]([O-])c1cc(/C=N/O)ccc1N1CCCC1	.	-3.4	.	.	.	?
CCC(=O)Nc1nonc1-c1nc2ccccc2n1Cc1ccccc1	.	/	?	.	.	/
Cc1noc(C)c1COC(=O)c1ccc2c(c1)S(=O)(=O)c1ccccc1C2=O	.	/	/	.	.	.
COC(=O)C1=NN(C(=O)c2ccc(Cl)cc2)C(O)(c2ccccc2)C1 (stereo unspecified)	.	/	/	.	?	/
Cc1cccn2c(=O)c(/C=C3\SC(=S)NC3=O)c(NCCCN3CCOCC3)nc12	.	/	/	/	?	0.0529
Cc1cc(C)c(OCC(=O)Nc2nnc(-c3ccco3)o2)c(C)c1	.	.	/	.	.	/
CC(C)(C)N(NC(=O)Nc1ccc(F)cc1)C(=O)c1ccccc1	.	/	.	.	.	/
Fc1ccc(-c2n[nH]c(=S)n2/N=C/c2c[nH]c3ccccc23)cc1	.	/	/	.	.	/
CC1(C)Cc2c(C#N)c(SCCOc3ccccc3)nc(N3CCOCC3)c2CO1	/	/	.	.	.	?
Cc1ccc(-c2csc3nc[nH]c(=S)c23)cc1C	.	/	/	.	.	/
Cc1ccccc1C(=O)NC1CCN(C(=O)N(c2ccccc2)c2ccccc2)CC1	.	/	.	.	.	/
N#Cc1ccc(Cl)cc1NC(=O)CSc1nc2nc(-c3cccs3)cc(C(F)(F)F)c2c(=O)[nH]1	.	/	/	/	.	/
COc1ccc(S(=O)(=O)NCC(=O)O)cc1C(=O)NC1CCCCC1	.	.	.	.	.	/
CCN1CCc2c(C#N)c(N3CCCCC3)nc(NCc3ccccc3)c2C1	.	-2.57	.	.	.	0.0655
N#Cc1cccc(N=c2ssnc2Cl)c1	.	-3.9	.	.	.	0.065
Cc1scc2c1N(C(=O)CN1CCN(C)CC1)c1ccccc1NC2=O	.	3.1	.	.	.	.
Cc1cc(NC(=O)CSc2nnc(-c3c[nH]c4ccccc34)n2-c2ccc(F)cc2)no1	.	/	/	.	.	/
O=C(CSc1ccc2ccccc2n1)NCc1ccc2c(c1)OCO2	.	-5.25	/	.	.	?
COc1cccc(NC(=O)c2cccc(C)c2[N+](=O)[O-])c1	.	4.3	/	.	.	.
C=CC#CC1(O)CC(C)[N+](C)(C)CC1C (stereo unspecified)	.	.	.	.	.	.
Cc1cccc(N2C(=S)NC3c4ccccc4OC2(C)C3C(=O)N(C)C)c1 (stereo unspecified)	.	-4.4	.	.	.	0.064
CCOC(=O)c1[nH]c(C)c(C(=O)N2CCc3ccccc32)c1C	83	3.2	.	29	.	.
CC(=O)Nc1ccc(N2CCOCC2)c([N+](=O)[O-])c1	.	.	/	.	.	/
CCOC(=O)C1=C(C)OC(N)=C(C#N)C1c1ccc(C)s1 (stereo unspecified)	.	3.2	.	.	.	0.064
SMILES	bCat nuc transl	ROMK primary	INS promoter inh	MT stabilizer	HSV replic up	ROMK retest
CC(C)c1ccc(/C=N/NC(=O)c2cccc(S(=O)(=O)N3CCOCC3)c2)cc1	.	0.8	/	.	.	.
Cc1ccc(NCC(=O)N=Nc2c(O)[nH]c3ccc([N+](=O)[O-])cc23)cc1	.	/	/	/	.	/
Cc1cc(C(=O)CN2C(=O)NC(C)(c3cccc(Br)c3)C2=O)c(C)n1Cc1ccco1 (stereo unspecified)	/	/	/	.	.	?
Cc1ccc(S(=O)(=O)C(C#N)c2nc3ccccc3nc2N2CCCC2)cc1 (stereo unspecified)	.	.	.	.	?	/
CCCCc1nc2ccccc2c(NC(=O)CNC(C)(C)C)c1CCC	.	-2.79	/	.	.	0.0547
Cn1cc(CN2CCN(c3ncccn3)CC2)c(-c2cccc(Cl)c2)n1	.	.	/	.	.	/
Cc1cccc(N2CCN(C(c3ccccc3)c3nnnn3C(C)(C)C)CC2)c1C (stereo unspecified)	.	-3.3	.	.	/	.
CN=c1scc(C)n1/N=C/c1ccc(O)cc1O	.	/	.	.	.	?
N#C/C(=C\c1cccc([N+](=O)[O-])c1)C(=O)NCc1ccc(Cl)cc1	.	.	/	.	.	/
CC1CCCN(c2nc3ccccc3nc2C(C#N)S(=O)(=O)c2cccs2)C1 (stereo unspecified)	.	-4.5	.	.	.	0.059
CC(C)c1ccc2oc(-c3ccc(N)cc3)nc2c1	.	/	.	.	.	.
CCOc1ccccc1NS(=O)(=O)c1cn(C)nc1C	.	.	.	.	.	/

Screening results as filed in PubChem.
